Assay results reported in ChEMBL document CHEMBL1152631, “Design, synthesis, and preliminary studies of the activity of novel derivatives of N-cinnamoyl-L-aspartic acid as inhibitors of aminopeptidase N/CD13” (Bioorg Med Chem, 2009).

Tests used:
Aminopeptidase N = biological target: T1, Aminopeptidase N (Sus scrofa, UniProt P15145); assay: Inhibition of porcine kidney microsome APN assessed as L-Leu-p-nitroanilide hydrolysis
T1 sequence (P15145 whole entry): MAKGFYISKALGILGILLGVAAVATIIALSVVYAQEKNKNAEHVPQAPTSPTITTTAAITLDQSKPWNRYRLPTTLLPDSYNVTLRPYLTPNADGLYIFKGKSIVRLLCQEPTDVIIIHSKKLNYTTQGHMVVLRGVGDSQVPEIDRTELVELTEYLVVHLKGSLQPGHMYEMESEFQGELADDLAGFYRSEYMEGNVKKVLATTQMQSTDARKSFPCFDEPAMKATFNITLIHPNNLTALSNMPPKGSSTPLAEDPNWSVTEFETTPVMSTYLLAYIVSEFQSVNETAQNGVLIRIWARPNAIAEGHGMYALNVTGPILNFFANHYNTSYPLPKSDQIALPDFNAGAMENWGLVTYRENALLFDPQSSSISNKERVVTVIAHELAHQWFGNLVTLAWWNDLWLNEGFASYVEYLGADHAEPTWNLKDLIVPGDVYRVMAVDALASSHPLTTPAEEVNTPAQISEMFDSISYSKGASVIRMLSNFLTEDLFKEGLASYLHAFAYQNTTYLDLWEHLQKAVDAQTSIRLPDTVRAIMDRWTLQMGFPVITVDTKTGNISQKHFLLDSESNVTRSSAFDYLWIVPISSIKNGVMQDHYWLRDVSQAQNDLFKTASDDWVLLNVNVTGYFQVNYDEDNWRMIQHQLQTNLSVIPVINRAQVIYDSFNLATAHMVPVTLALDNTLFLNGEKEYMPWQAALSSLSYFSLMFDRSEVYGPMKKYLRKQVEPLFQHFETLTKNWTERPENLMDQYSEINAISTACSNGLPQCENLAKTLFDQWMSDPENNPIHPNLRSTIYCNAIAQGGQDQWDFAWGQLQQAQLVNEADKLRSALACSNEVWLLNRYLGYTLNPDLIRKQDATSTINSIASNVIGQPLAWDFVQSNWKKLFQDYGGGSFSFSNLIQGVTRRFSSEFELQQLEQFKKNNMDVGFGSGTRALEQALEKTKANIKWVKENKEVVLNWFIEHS
In short: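 Porcine kidney microsomal aminopeptidase, 4 mg/ml final, in PBS pH 7.2 at 37 °C. Inhibitor solutions made in assay buffer and adjusted to pH 7.5, preincubated with enzyme 30 min at room temperature.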

[1] = biological target: 72 kDa type IV collagenase (Homo sapiens, UniProt P08253); assay: Inhibition of MMP2
Chain of 72 kDa type IV collagenase (P08253 whole entry): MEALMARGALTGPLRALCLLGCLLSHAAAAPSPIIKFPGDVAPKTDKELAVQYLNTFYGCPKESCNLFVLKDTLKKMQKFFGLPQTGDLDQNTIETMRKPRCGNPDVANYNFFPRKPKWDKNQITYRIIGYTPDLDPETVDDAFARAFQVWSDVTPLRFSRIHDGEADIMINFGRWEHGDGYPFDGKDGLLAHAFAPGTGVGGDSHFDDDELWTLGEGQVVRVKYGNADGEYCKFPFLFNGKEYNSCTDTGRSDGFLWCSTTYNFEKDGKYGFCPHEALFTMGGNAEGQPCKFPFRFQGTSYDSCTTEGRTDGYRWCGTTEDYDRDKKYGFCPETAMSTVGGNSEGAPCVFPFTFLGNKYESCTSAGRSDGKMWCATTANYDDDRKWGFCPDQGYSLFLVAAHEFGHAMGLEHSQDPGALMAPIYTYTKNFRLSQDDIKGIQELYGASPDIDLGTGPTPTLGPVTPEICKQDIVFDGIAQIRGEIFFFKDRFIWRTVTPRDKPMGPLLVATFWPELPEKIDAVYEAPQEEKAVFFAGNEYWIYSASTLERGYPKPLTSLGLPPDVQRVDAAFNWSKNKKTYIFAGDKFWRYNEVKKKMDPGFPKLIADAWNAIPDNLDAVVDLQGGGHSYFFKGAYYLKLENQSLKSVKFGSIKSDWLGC
In short: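 Gelatinase A (MMP-2) with synthetic substrate and inhibitor in sodium borate (50 mmol/l, pH 8.5), incubated 30 min at 37 °C. Then 0.03% TNBS added for a further 20 min and absorbance read at 450 nm.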

HL-60 = assay: Antiproliferative activity against human HL60 cells after 48 hrs by MTT assay; type: functional, cell-based; details: HL-60, 48 h
In short: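 HL-60 cells kept in RPMI1640 with 10% FBS at 37 °C, 5% CO2. Seeded 10,000 cells per well, grown 4 h, then exposed to 1600, 800, 400, 200 or 100 µg/ml for 48 h. Added 0.5% MTT, incubated 4 h, dissolved formazan in DMSO and read OD at 570 nm. Mean and SE of five independent experiments.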

| Compound | IC50 (Aminopeptidase N) | IC50 [1] | IC50 (HL-60) |
| --- | --- | --- | --- |
| CCCNC(=O)C[C@@H](NC(=O)/C=C/c1ccccc1)C(=O)O | 9110 µM | – | – |
| CCCCCCCCNC(=O)C[C@@H](NC(=O)/C=C/c1ccccc1)C(=O)O | 232 µM | > 1000 µM | – |
| CCCNC(=O)C[C@@H](NC(=O)/C=C/c1ccccc1)C(=O)NO | 36 µM | 131 µM | – |
| CCCCNC(=O)C[C@@H](NC(=O)/C=C/c1ccccc1)C(=O)NO | 11.1 µM | 232 µM | 780 µM |
| CCCCCNC(=O)C[C@@H](NC(=O)/C=C/c1ccccc1)C(=O)O | 204 µM | – | – |
| CC(C)NC(=O)C[C@@H](NC(=O)/C=C/c1ccccc1)C(=O)NO | 65.9 µM | – | – |
| O=C(/C=C/c1ccccc1)N[C@H](CC(=O)Nc1ccc(Cl)cc1)C(=O)O | 349 µM | – | – |
| CC(C)NC(=O)C[C@@H](NC(=O)/C=C/c1ccccc1)C(=O)O | 2200 µM | – | – |
| O=C(/C=C/c1ccccc1)N[C@H](CC(=O)Nc1ccccc1Cl)C(=O)NO | 86.6 µM | > 1000 µM | – |
| O=C(/C=C/c1ccccc1)N[C@H](CC(=O)Nc1ccc([N+](=O)[O-])cc1)C(=O)O | 273 µM | – | – |
| O=C(/C=C/c1ccccc1)N[C@H](CC(=O)Nc1cccc([N+](=O)[O-])c1)C(=O)NO | 1440 µM | > 1000 µM | – |
| O=C(/C=C/c1ccccc1)N[C@H](CC(=O)Nc1cccc([N+](=O)[O-])c1)C(=O)O | 1780 µM | > 1000 µM | – |
| O=C(/C=C/c1ccccc1)N[C@H](CC(=O)Nc1ccc(Cl)cc1)C(=O)NO | 192 µM | 197 µM | – |
| O=C(/C=C/c1ccccc1)N[C@H](CC(=O)Nc1cccc(Cl)c1)C(=O)NO | 1210 µM | > 1000 µM | – |
| O=C(/C=C/c1ccccc1)N[C@H](CC(=O)Nc1ccccc1)C(=O)O | 232 µM | > 1000 µM | – |
| O=C(/C=C/c1ccccc1)N[C@H](CC(=O)Nc1cccc2ccccc12)C(=O)NO | 2050 µM | – | – |
| O=C(/C=C/c1ccccc1)N[C@H](CC(=O)Nc1ccccc1Cl)C(=O)O | 263 µM | – | – |
| CCCCNC(=O)C[C@@H](NC(=O)/C=C/c1ccccc1)C(=O)O | 190 µM | – | – |
| O=C(/C=C/c1ccccc1)N[C@H](CC(=O)NCc1ccccc1)C(=O)NO | 65.1 µM | – | – |
| CC(C)C[C@H](NC(=O)[C@@H](O)[C@H](N)Cc1ccccc1)C(=O)O [UBENIMEX] | – | – | 920 µM |
| O=C(/C=C/c1ccccc1)N[C@H](CC(=O)Nc1cccc(Cl)c1)C(=O)O | 719 µM | – | – |
| O=C(/C=C/c1ccccc1)N[C@H](CC(=O)Nc1ccc([N+](=O)[O-])cc1)C(=O)NO | 189 µM | – | – |
| CCCCCCCCNC(=O)C[C@@H](NC(=O)/C=C/c1ccccc1)C(=O)NO | 18.5 µM | – | – |
| O=C(/C=C/c1ccccc1)N[C@H](CC(=O)NCc1ccccc1)C(=O)O | 207 µM | – | – |
| CCCCCCCCCCCCNC(=O)C[C@@H](NC(=O)/C=C/c1ccccc1)C(=O)O | 962 µM | – | – |
| O=C(/C=C/c1ccccc1)N[C@H](CC(=O)Nc1cccc2ccccc12)C(=O)O | 739 µM | > 1000 µM | – |
| CCCCCNC(=O)C[C@@H](NC(=O)/C=C/c1ccccc1)C(=O)NO | 17.4 µM | 197 µM | – |
| O=C(/C=C/c1ccccc1)N[C@H](CC(=O)Nc1ccccc1)C(=O)NO | 115 µM | – | – |
| CCCCCCCCCCCCNC(=O)C[C@@H](NC(=O)/C=C/c1ccccc1)C(=O)NO | 438 µM | > 1000 µM | – |
| CCCCCCNC(=O)C[C@@H](NC(=O)/C=C/c1ccccc1)C(=O)NO | 18.1 µM | 179 µM | – |
